Our source for the Activity and Time values is ChEMBL document CHEMBL3745653, “Honokiol for the Treatment of Neonatal Pain and Prevention of Consequent Neurobehavioral Disorders” (J Nat Prod, 2015).

In data set [1] the test system is Rattus norvegicus. As to the kind of experiment: Antinociceptive activity in formalin-induced Wistar rat pups pain model assessed as decrease in thermal hyperalgesia at 10 mg/kg, ip administered daily from postnatal day 4 to day 6 prior to formalin challenge followed by further compound administration every other day until postnatal day 17 to day 21 by hot plate test. In kind it is functional, organism-based. The method, boiled down:
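Chronic severe pain model: 5% formalin (10 μL sc) or saline injected into each paw in sequence at 1 h intervals, daily P4−P6. Honokiol or corn oil ip before insult each day, then every other day until P21. Latency to jump on a 55 ± 2 °C hot plate, cutoff 30 s. Three readings at least 15 min apart averaged per animal. Blinded, mean ± SEM.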

The test system of data set [2] is Rattus norvegicus. As to the kind of experiment: Antinociceptive activity in Wistar rat pups assessed as paw-licking at 10 mg/kg, ip administered 1 hr on postnatal day 7 prior to formalin challenge measured for 60 secs at 5 mins interval for 60 mins. In kind it is functional, organism-based. A digest of the protocol:
(§1)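 Honokiol in corn oil (vehicle alone as control) given ip 1 h before intraplantar sc injection of 5% formalin (10 μL) or saline into the left forepaw. Recuperation behaviours (paw licking, lifting, flinching, rolling) scored for 60 s at 5 min intervals over 60 min. Phase I at 5 min, phase II tonic period 5−60 min. Blinded observers, n = 8 per group, mean ± SEM.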

The test system of data set [3] is Rattus norvegicus. As to the kind of experiment: Antinociceptive activity in Wistar rat pups assessed as paw-lifting at 10 mg/kg, ip administered 1 hr on postnatal day 7 prior to formalin challenge measured for 60 secs at 5 mins interval for 60 mins. In kind it is functional, organism-based. A digest of the protocol:
as §1

For data set [4], the system named is Rattus norvegicus. As to the kind of experiment: Antinociceptive activity in Wistar rat pups assessed as flinching at 10 mg/kg, ip administered 1 hr on postnatal day 7 prior to formalin challenge measured for 60 secs at 5 mins interval for 60 mins. In kind it is functional, organism-based. The method, boiled down:
as §1

In data set [5] the test system is Rattus norvegicus. As to the kind of experiment: Antinociceptive activity in formalin-induced Wistar rat pups pain model assessed as downregulation of c-Fos expression in thalamus at 10 mg/kg, ip administered on postnatal day 7 measured after 3 days post formalin challenge by immunohistochemical staining assay relative to control. In kind it is functional, organism-based. A digest of the protocol:
(§2)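 c-Fos immunohistochemistry on brain sections from P7 rats after the 3-day formalin or control protocol. Sections fixed in formalin, treated with 0.3% H2O2, blocked in 1% fish gel, then anti-c-Fos 1:500 for 24 h and biotinylated IgG. Six 20 μm sections ≥90 μm apart per animal, each with six random 20× fields counted. n = 6−8 per group.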

In data set [6] the test system is Rattus norvegicus. As to the kind of experiment: Antinociceptive activity in formalin-induced Wistar rat pups pain model assessed as increased in discrimination ratio at 10 mg/kg, ip administered 1 hr on postnatal day 7 prior to formalin challenge measured on postnatal day 21 by novel object recognition test.
Data set [7] concerns Rattus norvegicus. As to the kind of experiment: Antinociceptive activity in formalin-induced Wistar rat pups pain model assessed as improved exploratory behavior at 10 mg/kg, ip administered 1 hr on postnatal day 7 prior to formalin challenge measured on postnatal day 21 by defensive withdrawal test. In kind it is functional, organism-based. The method, boiled down:
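Defensive withdrawal at P21, during the dark cycle, after the neonatal formalin or saline insult with ip honokiol or corn oil. Habituation to the 50 × 50 × 50 cm open field for 10 min without the chamber. Animals then started in a dark chamber along the wall. Latency measured until all four paws were outside the chamber. Blinded, mean ± SEM.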

For data set [8], the system named is Rattus norvegicus. As to the kind of experiment: Antinociceptive activity in formalin-induced Wistar rat pups pain model assessed as decrease in recuperation time at 10 mg/kg, ip administered 1 hr on postnatal day 7 prior to formalin challenge. In kind it is functional. The method, boiled down: as §1
For data set [9], the system named is Rattus norvegicus. As to the kind of experiment: Toxicity in formalin-induced Wistar rat pups pain model assessed as change in exploratory behavior by measuring distance travelled at 10 mg/kg, ip administered 1 hr […] prior to formalin challenge measured for 5 mins on postnatal day 21 by open field test. In kind it is organism-based. Particulars: in vivo. The method, boiled down: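 Open-field test at P21 during the dark cycle, 1 h after ip honokiol or corn oil. Rats explored a 50 × 50 × 50 cm box for 5 min under video tracking, and total distance travelled was calculated. n = 3 or 4 per group.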

In data set [10] the test system is Rattus norvegicus. As to the kind of experiment: Antinociceptive activity in Wistar rat pups assessed as rolling at 10 mg/kg, ip administered 1 hr on postnatal day 7 prior to formalin challenge measured for 60 secs at 5 mins interval for 60 mins. In kind it is functional, organism-based. A digest of the protocol:
as §1

The subject of data set [11] is Rattus norvegicus. As to the kind of experiment: Antinociceptive activity in formalin-induced Wistar rat pups pain model assessed as downregulation of c-Fos expression in hippocampus at 10 mg/kg, ip administered on postnatal day 7 measured after 3 days post formalin challenge by immunohistochemical staining assay relative to control. In kind it is functional, organism-based. A digest of the protocol:
as §2

Data set [12] concerns Rattus norvegicus. As to the kind of experiment: Antinociceptive activity in formalin-induced Wistar rat pups pain model assessed as upregulation of substance P receptor expression in alveus at 10 mg/kg, ip administered 1 hr on postnatal day 7 prior to formalin challenge measured on postnatal day 21 by immunohistochemical staining assay relative to control. In kind it is functional, organism-based. The method, boiled down:
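Substance P receptor immunostaining at P21, 14 days after the 3-day formalin or saline protocol with ip honokiol or corn oil. Sections fixed in formalin then cold methanol, 0.2% Triton under 3 min, 1% fish gel block 1 h, primary antibody 24 h, then secondary. Positive cells counted in the hippocampal alveus, mean ± SEM.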

Calls of active or inactive are those of the source.

`C=CCc1ccc(O)c(-c2ccc(O)c(CC=C)c2)c1` [HONOKIOL]: the result in the data set with Rattus norvegicus [1], in the data set with Rattus norvegicus [2], with Rattus norvegicus [3], with Rattus norvegicus [4], in the data set with Rattus norvegicus [5] and in the data set on Rattus norvegicus [6] was Active. In addition, the result in the data set on Rattus norvegicus [7], in the data set on Rattus norvegicus [10], in the data set with Rattus norvegicus [11] and with Rattus norvegicus [12] was Active. In the data set on Rattus norvegicus [8], the Time is 30 min. Also, in the data set with Rattus norvegicus [9], the Activity is listed as 4000 mm.
